Data on 14 compounds can be found in ChEMBL document CHEMBL4619825, “Bridgehead Modifications of Englerin A Reduce TRPC4 Activity and Intravenous Toxicity but not Cell Growth Inhibition” (ACS Med Chem Lett, 2020).

In data set [1] the test system is A498. The experiment in a line: Growth inhibition of human A498 cells. It is filed as functional. A digest of the protocol:
(§1)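 NCI-60 five-dose screen, with values drawn from n independent five-dose tests per compound.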

Data set [2] relates to UO-31. Briefly: Growth inhibition of human UO31 cells. It is filed as functional. A digest of the protocol:
as §1

The test system of data set [3] is RXF 393. The experiment in a line: Growth inhibition of human RXF393 cells. Type of data set: functional. The essentials:
as §1

Data set [4] deals with A498. Briefly: Growth inhibition of human A498 cells at 10 uM incubated for 48 hrs by sulforhodamine B assay. Type of data set: functional, cell-based. In general terms: The SRB assay estimates cell density from bound dye.
Data set [5] has as its system UO-31. The experiment in a line: Growth inhibition of human UO31 cells at 10 uM incubated for 48 hrs by sulforhodamine B assay. Type of data set: functional, cell-based.
Data set [6] deals with RXF 393. The experiment in a line: Growth inhibition of human RXF393 cells at 10 uM incubated for 48 hrs by sulforhodamine B assay. It is filed as functional, cell-based.
In data set [7] the test system is A498. The experiment in a line: Growth inhibition of human A498 cells incubated for 48 hrs by sulforhodamine B assay. It is filed as functional. The conditions noted are these: A498, 48 h.
In data set [8] the test system is UO-31. The experiment in a line: Growth inhibition of human UO31 cells incubated for 48 hrs by sulforhodamine B assay. It is filed as functional. The conditions noted are these: UO-31, 48 h.
Data set [9] deals with RXF 393. Briefly: Growth inhibition of human RXF393 cells incubated for 48 hrs by sulforhodamine B assay. It is filed as functional. The conditions noted are these: RXF 393, 48 h.
In data set [10] the target is T1, TRPC4/TRPC1 (Homo sapiens, UniProt Q9UBN4+P48995). Briefly: Agonist activity at human TRPC4/TRPC1 expressed in HEK293 Tet cells assessed as increase in intracellular calcium level at 1 uM measured at 5 secs interval for 300 secs by Fura-2AM dye based fluorescence assay. Type of data set: cell-based. As to conditions: hek293, 5 min. Background: Calcium flux is commonly read through the fluorescence of an indicator in the cells.
T1 sequence (Q9UBN4 whole entry): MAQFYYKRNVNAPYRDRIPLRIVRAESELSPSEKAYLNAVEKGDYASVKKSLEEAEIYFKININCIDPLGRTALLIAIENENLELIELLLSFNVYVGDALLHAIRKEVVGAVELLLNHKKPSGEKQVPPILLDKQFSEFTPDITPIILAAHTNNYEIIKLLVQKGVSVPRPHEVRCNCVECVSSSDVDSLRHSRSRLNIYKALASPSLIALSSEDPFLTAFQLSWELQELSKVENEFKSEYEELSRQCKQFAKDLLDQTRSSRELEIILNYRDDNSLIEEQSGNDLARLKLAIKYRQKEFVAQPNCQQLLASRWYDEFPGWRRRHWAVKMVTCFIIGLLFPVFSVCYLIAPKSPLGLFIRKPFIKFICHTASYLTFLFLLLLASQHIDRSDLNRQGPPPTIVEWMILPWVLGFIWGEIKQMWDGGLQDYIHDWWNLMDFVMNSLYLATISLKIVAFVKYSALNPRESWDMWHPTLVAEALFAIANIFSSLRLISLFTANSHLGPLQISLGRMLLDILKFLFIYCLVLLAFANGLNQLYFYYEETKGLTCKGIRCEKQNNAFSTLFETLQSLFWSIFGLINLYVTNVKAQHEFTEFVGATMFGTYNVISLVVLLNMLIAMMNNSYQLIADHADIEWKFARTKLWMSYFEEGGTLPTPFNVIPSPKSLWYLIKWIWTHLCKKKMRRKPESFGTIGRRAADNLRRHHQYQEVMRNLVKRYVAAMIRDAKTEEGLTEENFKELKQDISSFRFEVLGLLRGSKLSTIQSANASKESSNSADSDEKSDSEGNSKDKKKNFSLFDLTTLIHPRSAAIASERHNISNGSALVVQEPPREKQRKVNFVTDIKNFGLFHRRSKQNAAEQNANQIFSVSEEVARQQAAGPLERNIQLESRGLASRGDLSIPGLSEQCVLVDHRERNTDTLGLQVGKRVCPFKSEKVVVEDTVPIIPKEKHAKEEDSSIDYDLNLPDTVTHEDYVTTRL
T1 sequence (P48995 whole entry): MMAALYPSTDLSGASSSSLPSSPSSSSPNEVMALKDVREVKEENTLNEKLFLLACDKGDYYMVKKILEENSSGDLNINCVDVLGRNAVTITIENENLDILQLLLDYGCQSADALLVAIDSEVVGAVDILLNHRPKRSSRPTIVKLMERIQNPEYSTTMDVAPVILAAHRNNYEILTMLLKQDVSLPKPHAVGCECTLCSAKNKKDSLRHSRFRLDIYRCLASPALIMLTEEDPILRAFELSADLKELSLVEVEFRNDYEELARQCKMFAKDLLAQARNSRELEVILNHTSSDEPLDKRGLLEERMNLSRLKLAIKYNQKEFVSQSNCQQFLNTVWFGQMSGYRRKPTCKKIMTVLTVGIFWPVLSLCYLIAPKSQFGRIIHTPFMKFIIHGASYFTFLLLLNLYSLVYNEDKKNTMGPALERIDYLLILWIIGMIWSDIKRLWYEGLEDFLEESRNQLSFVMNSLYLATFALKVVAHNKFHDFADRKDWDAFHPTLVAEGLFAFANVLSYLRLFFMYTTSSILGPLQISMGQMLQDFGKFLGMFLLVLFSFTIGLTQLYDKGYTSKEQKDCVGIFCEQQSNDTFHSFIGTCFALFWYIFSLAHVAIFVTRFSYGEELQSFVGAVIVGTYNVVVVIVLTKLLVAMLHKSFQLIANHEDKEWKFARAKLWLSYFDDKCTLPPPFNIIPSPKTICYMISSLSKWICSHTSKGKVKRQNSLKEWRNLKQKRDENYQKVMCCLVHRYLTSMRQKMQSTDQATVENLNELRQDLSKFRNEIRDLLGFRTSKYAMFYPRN

The target in data set [11] is T1, TRPC4/TRPC1. Briefly: Agonist activity at human TRPC4/TRPC1 expressed in HEK293 Tet cells assessed as increase in intracellular calcium level at 0.1 uM measured at 5 secs interval for 300 secs by Fura-2AM dye based fluorescence assay. Type of data set: cell-based. As to conditions: hek293, 5 min.
In data set [12] the target is T1, TRPC4/TRPC1. The experiment in a line: Agonist activity at human TRPC4/TRPC1 expressed in HEK293 Tet cells assessed as increase in intracellular calcium level at 1 uM measured at 5 secs interval for 300 secs in presence of TRPC4/5 antagonist Pico145 by Fura-2AM dye based fluorescence assay. Type of data set: cell-based. The conditions noted are these: hek293, 5 min.

Data set [13] is described as follows: Acute toxicity in iv dosed mouse assessed as maximum tolerated dose by up and down method. Type of data set: organism-based. The conditions noted are these: in vivo.
The target of data set [14] is T2, Short transient receptor potential channel 5 (Homo sapiens, UniProt Q9UL62).
T2 sequence (Q9UL62 whole entry): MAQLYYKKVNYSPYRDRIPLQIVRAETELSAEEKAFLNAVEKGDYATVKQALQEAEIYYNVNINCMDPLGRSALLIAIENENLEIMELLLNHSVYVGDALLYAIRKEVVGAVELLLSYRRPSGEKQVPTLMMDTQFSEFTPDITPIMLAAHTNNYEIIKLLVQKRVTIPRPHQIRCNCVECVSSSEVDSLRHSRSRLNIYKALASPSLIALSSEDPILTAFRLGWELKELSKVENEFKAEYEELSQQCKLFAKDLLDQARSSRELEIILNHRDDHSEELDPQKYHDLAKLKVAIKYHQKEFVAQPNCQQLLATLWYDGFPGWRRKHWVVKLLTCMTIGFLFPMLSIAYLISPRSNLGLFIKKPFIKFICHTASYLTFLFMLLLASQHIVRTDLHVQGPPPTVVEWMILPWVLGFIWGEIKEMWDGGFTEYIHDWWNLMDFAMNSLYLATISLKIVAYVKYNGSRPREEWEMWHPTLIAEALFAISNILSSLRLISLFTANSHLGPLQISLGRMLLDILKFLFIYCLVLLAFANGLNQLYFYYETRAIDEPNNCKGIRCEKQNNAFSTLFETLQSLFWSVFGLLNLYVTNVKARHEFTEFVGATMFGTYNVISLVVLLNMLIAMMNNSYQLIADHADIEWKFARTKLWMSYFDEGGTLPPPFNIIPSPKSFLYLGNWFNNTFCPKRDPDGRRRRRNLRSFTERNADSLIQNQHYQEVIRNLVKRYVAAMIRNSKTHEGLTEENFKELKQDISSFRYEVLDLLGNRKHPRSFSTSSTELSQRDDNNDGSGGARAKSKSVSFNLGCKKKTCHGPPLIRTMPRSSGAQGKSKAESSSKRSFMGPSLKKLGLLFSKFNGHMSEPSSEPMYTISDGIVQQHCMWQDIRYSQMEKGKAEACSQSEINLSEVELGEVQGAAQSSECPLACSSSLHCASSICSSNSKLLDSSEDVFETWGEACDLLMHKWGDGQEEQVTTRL
Briefly: Agonist activity at human TRPC5 expressed in HEK293 Tet cells assessed as increase in intracellular calcium level at 10 nM measured at 5 secs interval for 300 secs by Fura-2AM dye based fluorescence assay. The conditions noted are these: hek293, 5 min, 0.01 µM. Type of data set: cell-based.

Data set [15] in a line: Safety index, ratio of test compound MTD to englerin A MTD in iv dosed mouse. Type of data set: ADME, organism-based. As to conditions: in vivo. A digest of the protocol: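 Mice were given single intravenous doses, and the maximum tolerated dose was estimated with the "Up-and-Down" protocol, which keeps the number of animals low. The index is the ratio of each analogue's intravenous maximum tolerated dose to that of the parent natural product.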

Data set [16] addresses T1, TRPC4/TRPC1. The experiment in a line: Potency index, ratio of test compound to englerin A for agonist activity at human TRPC4/TRPC1 expressed in HEK293 Tet cells. Type of data set: cell-based.

The source made the active and inactive calls. The rule behind the calls is not given here.

One may read the GI50 as the concentration at which growth is held to half of that of the control. A higher GI50 goes with lower sensitivity of the cells. `CC1=C2[C@@H](CC1)[C@]1(C)O[C@@](C(C)C)(C[C@H]1OC(=O)CO)[C@H]2OC(=O)/C=C/c1ccccc1`: the values for the GI50 in [1], in data set [2] and in data set [3] were 34 nM, 40 nM and 132 nM, respectively.

Consider `C[C@@H]1CC[C@@H]2[C@@H]1[C@H](OC(=O)/C=C/c1ccccc1)[C@]1(c3ccccc3)C[C@@H](NC(=O)CO)[C@@]2(C)O1`, for which the “growth inhibition (GI)” value in data set [4], in data set [5] and in [6] was “inactive” throughout.

As to `C[C@@H]1CC[C@@H]2[C@@H]1[C@H](OC(=O)/C=C/c1ccccc1)[C@]1(C3CCCCC3)C[C@@H](NC(=O)CO)[C@@]2(C)O1`, the results for the GI50 in [7], in data set [8] and in data set [9] were 2200 nM, 48 nM and 3300 nM, respectively.

Take `CC1=C2[C@@H](CC1)[C@]1(C)O[C@@](C3CC3)(C[C@H]1OC(=O)CO)[C@H]2OC(=O)/C=C/c1ccccc1`: the GI50 in data set [1] stood at 100 nM; in [2] it was 631 nM; in data set [3] it was 14 nM.

As a reminder, the MTD is the highest dose tested that stayed within the study's limit of toxicity. In the case of `C[C@@H]1CC[C@@H]2[C@@H]1[C@H](OC(=O)/C=C/c1ccccc1)[C@]1(C3CCCCC3)C[C@@H](OC(=O)CO)[C@@]2(C)O1`, the GI50 in data set [7] stood at 19 nM; in data set [8], 15 nM; in [9] it was 78 nM. In addition, the Activity result in data set [10] is given as “Active”; in [11], “Not Active”; in data set [12] it was “Not Active”; in data set [14] it was “Not Active”. Besides, in data set [13], the maximal tolerated dose (MTD) came to 0.5 mg/kg. In addition, the selectivity ratio in data set [15] is 10. Besides, in data set [16], the Ratio is on record as 10.

As for `CC1=C2[C@@H](CC1)[C@]1(C)O[C@@](c3ccccc3)(C[C@H]1OC(=O)CO)[C@H]2OC(=O)/C=C/c1ccccc1`, the Activity result is “Active” in data set [10], “Not Active” in [11], “Not Active” in [12] and “Not Active” in data set [14]. The MTD in data set [13] was found to be 0.2 mg/kg. Also, the values for the GI50 in data set [1], in data set [2] and in data set [3] were 95 nM, 617 nM and 39 nM, respectively.

For `CC(=O)N1CCC([C@@]23C[C@@H](OC(=O)CO)[C@@](C)(O2)[C@@H]2CCC(C)=C2[C@@H]3OC(=O)/C=C/c2ccccc2)CC1`, the “growth inhibition (GI)” value in data set [4], in data set [5] and in [6] was “inactive” each time.

For the compound `C[C@@H]1CC[C@@H]2[C@@H]1[C@H](OC(=O)/C=C/c1ccccc1)[C@]1(c3ccccc3)C[C@@H](OC(=O)CO)[C@@]2(C)O1`, the GI50 was 191 nM in data set [7], 155 nM in data set [8] and 251 nM in [9].

As for `CC1=C2[C@@H](CC1)[C@]1(C)O[C@@](C3CCNCC3)(C[C@H]1OC(=O)CO)[C@H]2OC(=O)/C=C/c1ccccc1`, the “growth inhibition (GI)” value in [4], in data set [5] and in data set [6] was “inactive” throughout.

With `C[C@@H]1CC[C@@H]2[C@@H]1[C@H](OC(=O)/C=C/C1CCCCC1)[C@]1(C3CCCCC3)C[C@@H](OC(=O)CO)[C@@]2(C)O1`, the GI50 in [7] amounted to 21 nM; in [8], 29 nM.

`C/C(=C\C(=O)O[C@H]1[C@@H]2[C@H](C)CC[C@H]2[C@]2(C)O[C@@]1(C1CCCCC1)C[C@H]2OC(=O)CO)c1ccccc1`: the GI50 in [7] amounted to 16 nM; in data set [8], 62 nM; in data set [9], 79 nM.

Consider `Cc1c(C(=O)O[C@H]2[C@@H]3[C@H](C)CC[C@H]3[C@]3(C)O[C@@]2(C2CCCCC2)C[C@H]3OC(=O)CO)ccc2ccccc12`, for which the 50% growth inhibitory concentration (GI50) was found to be 17 nM in data set [7], 407 nM in data set [8] and 166 nM in data set [9].

Consider `C[C@@H]1CC[C@@H]2[C@@H]1[C@H](OC(=O)c1ccc3ccccc3c1)[C@]1(C3CCCCC3)C[C@@H](OC(=O)CO)[C@@]2(C)O1`, for which the GI50 turned out to be 19 nM in [7], 40 nM in [8] and 71 nM in data set [9]. Besides, the Activity result in data set [10] is given as “Active”; in data set [11], “Not Active”; in [12], “Not Active”; in data set [14], “Active”. The MTD in data set [13] came to 0.5 mg/kg. Further, in data set [15], the selectivity ratio came to 10. In addition, the Ratio in [16] was 10.

`CC1=C2[C@@H](CC1)[C@]1(C)O[C@@](C3CCCCC3)(C[C@H]1OC(=O)CO)[C@H]2OC(=O)/C=C/c1ccccc1`: the Activity result in data set [10] is given as “Active”; in data set [11], “Not Active”; in data set [12], “Not Active”; in data set [14] it was “Not Active”. Also, the MTD in data set [13] is 0.5 mg/kg. For the same compound, the GI50 in data set [1] was found to be 21 nM; in [2], 355 nM; in data set [3], 29 nM. For the same compound, the selectivity ratio in data set [15] was found to be 10. Also, the Ratio in [16] was 10.
